ChEMBL document CHEMBL4007420, “Structural Optimization and Pharmacological Evaluation of Inhibitors Targeting Dual-Specificity Tyrosine Phosphorylation-Regulated Kinases (DYRK) and CDC-like kinases (CLK) in Glioblastoma” (J Med Chem, 2017)
Activity calls are given as the source filed them. No cut-off for these calls is given here.

Columns and labels:
A 172 [1] = assay: Antiinvasive activity in human A172 cells measured up to 20 hrs by matrigel assay; format: functional, cell-based
[2] = target: T1, Dual specificity tyrosine-phosphorylation-regulated kinase 1B (Homo sapiens, UniProt Q9Y463); assay: Inhibition of DYRK1B (unknown origin) using woodtide as substrate after 40 mins in presence of [gamma-33P]ATP by microbeta scintillation counting
Target sequence in this assay (Q9Y463 whole entry): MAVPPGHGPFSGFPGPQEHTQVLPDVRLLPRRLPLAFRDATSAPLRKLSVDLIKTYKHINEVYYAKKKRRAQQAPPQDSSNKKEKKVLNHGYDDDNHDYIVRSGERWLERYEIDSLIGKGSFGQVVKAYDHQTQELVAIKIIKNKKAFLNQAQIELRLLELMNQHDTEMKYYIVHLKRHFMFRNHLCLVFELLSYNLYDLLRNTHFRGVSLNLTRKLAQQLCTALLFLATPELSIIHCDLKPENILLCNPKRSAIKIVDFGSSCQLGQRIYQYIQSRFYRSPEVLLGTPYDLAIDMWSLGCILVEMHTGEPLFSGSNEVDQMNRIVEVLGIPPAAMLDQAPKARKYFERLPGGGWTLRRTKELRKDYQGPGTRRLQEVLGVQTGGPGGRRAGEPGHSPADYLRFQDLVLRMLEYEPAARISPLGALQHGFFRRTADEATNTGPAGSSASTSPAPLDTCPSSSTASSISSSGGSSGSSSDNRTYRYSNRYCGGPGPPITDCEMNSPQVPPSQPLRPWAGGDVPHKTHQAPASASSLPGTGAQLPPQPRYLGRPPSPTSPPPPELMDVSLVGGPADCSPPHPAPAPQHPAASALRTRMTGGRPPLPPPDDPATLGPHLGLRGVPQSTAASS

U-251 [3] = assay: Antiinvasive activity in human U251 cells assessed as velocity of invasion at 1 uM measured up to 20 hrs by matrigel assay (reference value: 1151 to 1710 micrometer/hr); format: functional
[4] = Cytotoxicity against patient-derived WK1 cells assessed as reduction in cell viability after 5 days by Alamar blue assay; format: functional, cell-based; conditions: Homo sapiens, WK1, 120 h
In short: (§1)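 The patient-derived glioblastoma lines were grown as stem cells under defined conditions to keep the phenotype and genotype of the resected tumours. Viability after treatment was read with Alamar blue.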

[5] = target: T2, Dual specificity tyrosine-phosphorylation-regulated kinase 2 (Homo sapiens, UniProt Q92630); assay: Inhibition of DYRK2 (unknown origin) using woodtide as substrate after 40 mins in presence of [gamma-33P]ATP by microbeta scintillation counting
T2 sequence (Q92630 whole entry): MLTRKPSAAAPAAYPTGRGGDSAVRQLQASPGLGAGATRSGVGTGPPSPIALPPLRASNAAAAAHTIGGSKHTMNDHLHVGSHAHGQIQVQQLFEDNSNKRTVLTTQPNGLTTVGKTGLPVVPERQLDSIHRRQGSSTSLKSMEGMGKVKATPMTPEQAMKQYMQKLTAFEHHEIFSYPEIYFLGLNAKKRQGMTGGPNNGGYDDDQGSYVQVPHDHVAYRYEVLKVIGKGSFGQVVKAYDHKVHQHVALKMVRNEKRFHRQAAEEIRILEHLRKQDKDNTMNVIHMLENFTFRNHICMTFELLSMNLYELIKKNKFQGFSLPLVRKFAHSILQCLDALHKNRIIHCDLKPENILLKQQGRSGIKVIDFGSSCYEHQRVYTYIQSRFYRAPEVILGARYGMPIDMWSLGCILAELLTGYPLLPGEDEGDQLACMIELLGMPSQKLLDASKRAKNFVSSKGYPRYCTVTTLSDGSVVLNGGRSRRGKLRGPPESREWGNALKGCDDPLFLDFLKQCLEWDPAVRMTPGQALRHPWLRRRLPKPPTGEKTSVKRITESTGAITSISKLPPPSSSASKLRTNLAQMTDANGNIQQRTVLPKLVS

A 172 [6] = assay: Antimigratory activity in human A172 cells at 5 uM measured up to 20 hrs by wound scratch assay; format: functional; conditions: A 172, 20 h
In short: (§2)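 Wound-healing migration assay: cell movement across the wound is measured as velocity (µm/h). Compounds were tested at 0, 1.0, 5.0 and 10.0 µM. Values are mean ± SEM of 3 independent experiments.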

[7] = target: T3, Dual specificity tyrosine-phosphorylation-regulated kinase 1A (Homo sapiens, UniProt Q13627); assay: Inhibition of DYRK1A (unknown origin) using woodtide as substrate after 10 mins in presence of [gamma-33P]ATP by microbeta scintillation counting
[8] = target: T3, Dual specificity tyrosine-phosphorylation-regulated kinase 1A; assay: Inhibition of DYRK1A in human U251 cell lysate assessed as EGF induced EGFR degradation at 2.5 uM by measuring basal EGFR half life in presence of cycloheximide by Western blot analysis (reference value: 25.6 +/- 7.6 min)
In short: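 U251 cells were pretreated with 2.5 µM compound or DMSO for 4 h, then given cycloheximide (30 µg/mL, 1 h). EGF (100 ng/mL) was added for 0–120 min. EGFR was detected by Western blot, normalized to β-actin and expressed as % of 0 min. Half-life came from non-linear regression, as mean ± SEM of 3 independent experiments.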

[9] = target: T1, Dual specificity tyrosine-phosphorylation-regulated kinase 1B; assay: Stabilization of DYRK1B in human U251 cell lysate at 10 uM preincubated for 1 hr followed by incubation at 40 to 70 degreeC for 3 mins by cellular thermal shift assay
Target sequence in this assay (Q9Y463 whole entry, looked up): as the sequence (Q9Y463 whole entry) above

[10] = Antimigratory activity in patient-derived RN1 cells assessed as velocity of migration at 1 uM measured up to 20 hrs by wound scratch assay (reference value: 937 to 1174 micrometer/hr); format: functional, Homo sapiens; in short: as §2
U-251 [11] = assay: Antimigratory activity in human U251 cells assessed as velocity of migration at 1 uM measured up to 20 hrs by wound scratch assay (reference value: 2159 to 2653 micrometer/hr); format: functional; in short: as §2
[12] = Cytotoxicity against patient-derived SJH1 cells assessed as reduction in cell viability after 3 days by Alamar blue assay; format: functional, cell-based; conditions: Homo sapiens, SJH1, 72 h; in short: as §1
A 172 [13] = assay: Antiinvasive activity in human A172 cells assessed as velocity of invasion at 10 uM measured up to 20 hrs by matrigel assay (reference value: 2659 to 3047 micrometer/hr); format: functional
[14] = target: Dual specificity protein kinase CLK1 (Homo sapiens, UniProt P49759); assay: Inhibition of CLK1 (unknown origin) using KKGRSRSRSRSRSR as substrate after 40 mins in presence of [gamma-33P]ATP by microbeta scintillation counting
In short: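 CLK1 was assayed with RS peptide substrate at 100 µM ATP.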

[15] = target: T4, Dual specificity tyrosine-phosphorylation-regulated kinase 2 (Homo sapiens) (UniProt Q92630); assay: Stabilization of DYRK2 in human U251 cell lysate at 10 uM preincubated for 1 hr followed by incubation at 40 to 70 degreeC for 3 mins by cellular thermal shift assay
T4 sequence (whole entry): T2 sequence (Q92630 whole entry)

RN1 = assay: (§3) Anticlonogenic activity against patient-derived RN1 cells after 10 to 12 days by toluidine blue staining based assay; format: functional, cell-based; conditions: Homo sapiens
In short: (§4)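 Cells were exposed to compound for 10 days, then colonies were fixed, stained with Toluidine Blue and counted. […] Values are mean ± SEM of 3 independent experiments, each in duplicate, with one-way ANOVA and Dunnett's test against vehicle.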

[16] = as §3; format: functional, cell-based, Homo sapiens; in short: as §4
A 172 [17] = assay: Antimigratory activity in human A172 cells assessed as velocity of migration at 5 uM measured up to 20 hrs by wound scratch assay (reference value: 2650 to 3123 micrometer/hr); format: functional; in short: as §2
U-251 [18] = assay: Antimigratory activity in human U251 cells assessed as velocity of migration at 10 uM measured up to 20 hrs by wound scratch assay (reference value: 2159 to 2653 micrometer/hr); format: functional; in short: as §2
[19] = Antimigratory activity in patient-derived RN1 cells assessed as velocity of migration at 5 uM measured up to 20 hrs by wound scratch assay (reference value: 937 to 1174 micrometer/hr); format: functional, Homo sapiens; in short: as §2
U-251 [20] = assay: Antiinvasive activity in human U251 cells assessed as velocity of invasion at 5 uM measured up to 20 hrs by matrigel assay (reference value: 1151 to 1710 micrometer/hr); format: functional
[21] = target: T3, Dual specificity tyrosine-phosphorylation-regulated kinase 1A; assay: Binding affinity to DYRK1A in human U251 […] preincubated for 1 hr followed by incubation at 54 degreeC for 3 mins by isothermal dose-response fingerprint assay
In short: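 Isothermal dose-response fingerprint: intact U251 cells were treated for 1 h across 0–20 µM, then heated at 54 °C. The soluble fraction was extracted with aqueous buffer and DYRK1A was detected by Western blot. Results are mean ± SEM of 2 independent experiments.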

U-251 [22] = assay: Antiinvasive activity in human U251 cells measured up to 20 hrs by matrigel assay; format: functional, cell-based
U-251 [23] = assay: Anticlonogenic activity against human U251 cells after 10 to 12 days by toluidine blue staining based assay; format: functional, cell-based; in short: as §4

Chain of Dual specificity protein kinase CLK1 (P49759 whole entry): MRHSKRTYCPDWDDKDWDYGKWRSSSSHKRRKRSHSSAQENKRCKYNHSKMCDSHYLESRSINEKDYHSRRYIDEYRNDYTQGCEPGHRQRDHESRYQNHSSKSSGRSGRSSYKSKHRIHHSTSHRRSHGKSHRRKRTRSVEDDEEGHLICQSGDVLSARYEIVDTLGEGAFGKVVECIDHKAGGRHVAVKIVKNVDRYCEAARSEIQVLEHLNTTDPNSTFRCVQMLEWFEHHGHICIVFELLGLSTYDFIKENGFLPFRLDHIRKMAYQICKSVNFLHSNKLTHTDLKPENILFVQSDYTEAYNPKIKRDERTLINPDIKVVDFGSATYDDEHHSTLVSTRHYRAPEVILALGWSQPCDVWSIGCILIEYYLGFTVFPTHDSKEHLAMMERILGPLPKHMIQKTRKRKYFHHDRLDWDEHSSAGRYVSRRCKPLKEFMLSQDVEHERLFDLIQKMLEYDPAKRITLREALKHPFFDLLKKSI

- IC50 [2]: 0.032 µM
- IC50 [5]: 0.567 µM
- IC50 [7]: 0.043 µM
- T1/2 [8]: 11.3 min
- Activity [9]: Active
- IC50 [14]: 0.034 µM
- Activity [15]: Active
- EC50 [16]: 0.8 µM
- IC50 [21]: 0.711 µM
- EC50 (U-251 [23]): 0.18 µM
SMILES: Nc1ccc(-c2cnc3[nH]cc(-c4ccc(O)cc4)c3c2)cc1
- inhibition (A 172 [1]): Dose-dependent effect
- Activity (U-251 [3]): 1139 um/hr
- EC50 [4]: 0.9 µM
- inhibition at 5 µM (A 172 [6]): > 75%
- Activity [10]: 355 um/hr
- Activity (U-251 [11]): 1247 um/hr
- EC50 [12]: 3.2 µM
- Activity (A 172 [13]): 714 um/hr
- Activity (RN1): Dose-dependent effect
- Activity (A 172 [17]): 728 um/hr
- Activity (U-251 [18]): 129 um/hr
- Activity [19]: 118 um/hr
- Activity (U-251 [20]): 234 um/hr
- inhibition (U-251 [22]): Dose-dependent effect
